High-throughput results as filed in PubChem BioAssay.
This is a sample that favours compounds with a hit; in the whole collection about 4.5% have one here.
CHOP inh – inhibitors of CHOP promoter induction, primary screen, cell-based, unfolded protein response, luciferase reporter | 3.8% of 220,000 active | AID 2732, 2010 | inhibition, % at 10 µM | CHO-K1 CHOP-promoter luciferase, tunicamycin-induced, 15-18 h;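 active = compounds that reduced the stress-induced luciferase reporter signal by more than about 70% of percent inhibition, limit read from the data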
CHOP UPR activ – activators of apoptotic CHOP UPR arm, primary screen, cell-based, CHO-CHOP luciferase reporter, luminescence, uHTS | AID 449763, 2010 | UPR activation; percent of tunicamycin response over DMSO baseline | activation, % at 10 µM | 0.34% of 330,000 active;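 active = at 10 µM dose, activation of 40% or more, normalized to positive control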
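System: CHO-CHOP luciferase reporter cell line; amount: 500 cells/well; buffer or medium: F12 medium containing 10% fetal bovine serum; incubation: 6 h compound exposure at 37 °C after overnight seeding; measured by: luciferase luminescence after 10 min with Steady-Glo reagent; evaluation: % reporter activation, DMSO baseline versus tunicamycin full activation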
XBP1 UPR activ – activators of adaptive XBP1 UPR arm, primary screen, cell-based, CHO-XBP1 luciferase reporter, luminescence, uHTS; IRE1-XBP1 UPR activation; percent of tunicamycin response, DMSO as zero; activation, % at 20 µM; 0.33% of 330,000 active;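 active = versus positive control, 20 µM dose yields 30% or more activation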
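Material: IRE1-XBP1 luciferase reporter CHO line / Quantity: one thousand reporter cells per well / Buffer or medium: F12 with 10% serum / Compound: 20 µM single concentration, DMSO 1% / Times: 6 h treatment, 37 °C / Detection: Steady-Glo luciferase glow luminescence, 10 min after reagent addition / Benchmarks: tunicamycin high, DMSO low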
p97 ATPase inh – inhibitors of human p97 ATPase, primary screen, biochemical; Transitional endoplasmic reticulum ATPase (Homo sapiens), P55072; recombinant p97 ATPase, Kinase-Glo ATP luminescence, 3 h; inhibition, % at 8 µM; 0.42% of 220,000 active; in the data active = inhibition above about 15%
Target sequence (P55072 whole entry, looked up): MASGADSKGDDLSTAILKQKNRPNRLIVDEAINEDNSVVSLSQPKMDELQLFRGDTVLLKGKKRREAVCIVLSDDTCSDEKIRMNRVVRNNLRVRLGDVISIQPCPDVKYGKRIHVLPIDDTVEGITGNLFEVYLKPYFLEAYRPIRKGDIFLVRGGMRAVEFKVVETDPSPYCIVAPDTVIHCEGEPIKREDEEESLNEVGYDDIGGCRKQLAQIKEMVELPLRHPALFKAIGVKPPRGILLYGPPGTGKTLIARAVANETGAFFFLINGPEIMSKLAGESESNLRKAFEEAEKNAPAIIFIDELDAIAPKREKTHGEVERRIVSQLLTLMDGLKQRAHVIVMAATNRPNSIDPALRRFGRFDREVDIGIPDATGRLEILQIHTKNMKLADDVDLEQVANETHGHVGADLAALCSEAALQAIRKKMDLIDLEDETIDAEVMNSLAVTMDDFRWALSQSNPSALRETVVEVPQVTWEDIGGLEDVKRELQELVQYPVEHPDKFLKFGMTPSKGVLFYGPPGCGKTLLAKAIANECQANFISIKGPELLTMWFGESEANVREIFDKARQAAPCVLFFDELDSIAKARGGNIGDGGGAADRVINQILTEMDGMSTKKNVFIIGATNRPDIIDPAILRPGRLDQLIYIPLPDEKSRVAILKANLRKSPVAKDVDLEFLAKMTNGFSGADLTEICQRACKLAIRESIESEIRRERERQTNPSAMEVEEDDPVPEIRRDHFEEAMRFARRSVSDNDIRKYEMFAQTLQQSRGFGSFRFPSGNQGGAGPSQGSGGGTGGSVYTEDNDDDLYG
PfM18AAP inh – PfM18AAP inhibitors, malaria aminopeptidase, primary screen, biochemical, QFRET, recombinant enzyme | H-Glu-NHMec fluorogenic cleavage | 1.2% of 290,000 active | inhibition, % at 7.35 µM | M18 aspartyl aminopeptidase (Plasmodium falciparum 3D7);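 active = inhibition above the campaign mean inhibition over all tested compounds plus 3 SD, cut at about 28% in these data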
HCV NS3 hel inh – inhibitors of HCV NS3 helicase, primary screen, biochemical, Cy5 molecular beacon fluorescence. NS3 helicase DNA unwinding. inhibition, % at 10.9 µM. 0.56% of 290,000 active. AID 1800, 2009;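 active = inhibition above the mean of all tested compounds plus 3 SD, set per campaign, cut at about 35% in these data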
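Compound dosing – single dose, 10.9 µM nominal final, DMSO 0.8% final · System – NS3 helicase fragment of HCV · Buffer or medium – MOPS pH 6.5, MgCl2, DTT, Tween20, BSA · Signal – Cy5 beacon fluorescence read at start and 1 h · Also added – annealed dual-labelled DNA beacon duplex, ATP-started · Schedule – 1 h at 25 °C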
Hits are given with their value; - = inactive; . = no result shown.

SMILES	CHOP inh	CHOP UPR activ	XBP1 UPR activ	p97 ATPase inh	PfM18AAP inh	HCV NS3 hel inh
CCSc1nnc(NC(=O)CSc2nnc(CNC(=O)c3ccc(OC)cc3)o2)s1	-	-	-	-	-	-
Cc1cc2c3c(c1)C(C)CC(C)(C)N3C(=O)C2=O (stereo unspecified)	-	-	-	-	-	-
CN(Cc1ccccc1)/C(=N/O)c1cccc(Cl)c1	.	-	-	.	-	-
COc1ccccc1C(=O)COC(=O)CSC(C)C(=O)Nc1cc(C)on1 (stereo unspecified)	.	-	-	.	.	.
Cc1cc(NC(=O)COC(=O)C(C)Oc2ccc(Cl)cc2Cl)no1 (stereo unspecified)	.	-	-	.	-	-
CCN1CCN(C(=O)C2CCC(=O)N(CCCN3CCCC3=O)C2)CC1 (stereo unspecified)	.	-	-	.	-	-
O=C(CCS(=O)(=O)c1cccc2nonc12)N1CC(=O)N(CCc2ccccc2)C(=O)C1	72.9	-	-	-	-	-
CC(=O)NC1=NC(=O)/C(=C/c2cn(C(C)=O)nc2-c2ccccc2)S1	72.6	-	-	-	-	-
c1ccc(CCNc2ncnc3c2nnn3Cc2ccccc2)cc1	88.9	-	-	-	-	-
CCCCCc1cc(=O)oc2c(C(CCN(CC)CC)c3cc(OC)c(OC)c(OC)c3)c(OC)cc(OC)c12 (stereo unspecified)	71	-	-	.	.	.
CCOC(=O)Cn1nc(-c2ccccc2)c2cnc3ccc(C)cc3c21	73	-	-	-	-	-
CC1CCN(S(=O)(=O)c2nnc(NC(=O)c3cccc(Cl)c3)s2)CC1	.	-	-	.	-	-
Cc1ccc(NC(=O)c2cc(S(=O)(=O)N3CCCCC3)c[nH]2)cc1C	.	-	-	.	-	-
Cc1ccc(C(=O)O/N=C(\N)c2ccc(Br)cc2)cc1	72	-	-	-	-	-
CC1=NN(CCC#N)C(=O)/C1=C/c1ccc(N(C)C)cc1	-	-	-	-	-	-
COc1ccc(CC(=O)OCc2cc3cccc(C)c3[nH]c2=O)cc1	-	-	-	-	-	-
Cc1cc(C(=O)N/N=C/c2cc(Br)cc(Br)c2OC(=O)c2cccc(F)c2)n[nH]1	92.2	-	-	-	-	-
COc1ccc(Oc2nnc(-c3ccc(C)cc3)c3ccccc23)cc1	83	-	-	-	-	-
Cc1[nH]nc(N=CC2=C(O)CC(C)(C)CC2=O)c1-c1ccc(Cl)cc1	92	-	-	-	-	-
COc1ccc(C(=O)OCc2cc3cccc(C)c3[nH]c2=O)cc1	81	-	-	-	-	-
CCCn1c(N)c(C(=O)CSc2nnc3ccccn23)c(=O)n(C)c1=O	.	-	-	.	.	.
COc1ccc(NC(=O)Cn2cnc3c(cnn3-c3ccc(C)c(C)c3)c2=O)c(OC)c1	81.6	-	-	-	-	-
Cc1ccc(C(=O)O/N=C(\N)c2ccccc2)c(Cl)c1	72	-	-	-	-	-
Cc1ccc2nc(SCC(=O)Nc3cc(C(C)(C)C)nn3-c3ccccc3)[nH]c2c1	72.3	-	-	-	-	-
CC(c1ccccc1C(O)c1ccccc1)N(C)C (stereo unspecified)	-	-	-	-	-	-
SMILES	CHOP inh	CHOP UPR activ	XBP1 UPR activ	p97 ATPase inh	PfM18AAP inh	HCV NS3 hel inh
O=C(NC(=S)Nc1ncccn1)c1ccccc1Cl	-	-	-	-	-	-
Cc1ccc(NC(=O)CN2CCCCCC2)c(Br)c1	75.1	.	.	-	-	-
CCN(C[C@H]1N[C@@](C)(C(=O)OC)[C@H]2C(=O)N(C)C(=O)[C@@H]12)S(=O)(=O)c1ccc(-c2ccccc2)cc1	.	-	-	.	.	.
Cc1ccc(Nc2c(-c3ccccn3)nc3ccc(C)cn23)cc1	80	-	-	-	-	-
COc1ccc2c(c1)[C@H]1[C@H](CO2)[C@H](c2ccccc2)[C@]2(C)C(=O)N[C@H](C)C(=O)N12	.	-	-	.	.	.
COc1cc(C)ccc1OCCOCCOc1c(C)cc(C)cc1Br	84	-	-	-	-	-
COc1cc2c(cc1NC(=O)CSc1nc3ccc(C)cc3[nH]1)oc1ccccc12	76.7	-	-	-	-	-
Cc1ccc(CNC(=O)C2CC(=O)N(C3CCCC3)C2)cc1 (stereo unspecified)	.	-	-	.	.	.
Clc1ccc(-c2nc3ccncc3[nH]2)cc1	-	-	-	-	29	-
N#Cc1ccc(/C=C\c2nccc3c2[nH]c2ccccc23)cc1	78	-	-	-	-	-
CN1N=C(C(=O)N2CCCC(N3CCN(c4ccc(F)cc4)CC3)C2)CCC1=O (stereo unspecified)	.	-	-	.	-	-
Cc1ccccc1OCc1nc(-c2ccc(Br)o2)no1	84	-	-	-	-	-
CCC(=O)c1c(NCCc2ccccc2)cc(C)oc1=O	-	-	-	-	-	-
COc1ccc(-c2coc(CCC(=O)N3CCN(c4cc(C)ccc4C)CC3)n2)cc1	.	-	-	.	.	.
Cc1ccc(-c2nc3ncccc3o2)cc1NC(=O)c1cc2ccccc2o1	70	-	-	-	-	-
Cc1ccc(S(=O)(=O)CC(=O)Nc2nc(-c3ccccc3)cs2)cc1	90	-	-	-	-	-
CCSC(=O)NC12CC3CC(CC(C3)C1)C2	-	-	-	-	-	-
CCOC(=O)CSc1nc2cc(OCC)ccc2cc1C#N	93	-	-	-	-	-
O=C(O)COc1ccc(/C=N/NC(=O)Cc2ccc(Cl)cc2)cc1	-	-	-	-	-	-
O=C(Nc1nccs1)C1(c2ccc(Cl)cc2)CC1	-	-	-	-	-	-
O=C(NCCCN1CCCC1=O)c1cccc(S(=O)(=O)Nc2ccccc2Cl)c1	.	-	-	.	.	.
C=CCSc1nc2ccccc2c(=O)n1Cc1ccccc1	87	-	-	-	-	-
CCOc1ccc(-c2ccc(/C=C3/C(=N)N4C=CSC4=NC3=O)o2)c([N+](=O)[O-])c1	86	.	.	-	-	-
C[C@H](CO)N1C[C@H](C)[C@@H](CN(C)C(=O)NC2CCCCC2)Oc2ccc(NC(=O)CCC(F)(F)F)cc2C1=O	.	-	-	.	.	.
O=C(COC(=O)CC12CC3CC(CC(Br)(C3)C1)C2)NC(=O)NCc1ccco1	71	-	-	-	-	-
O=C(O)CC(c1cccc2ccccc12)N1Cc2ccccc2C1=O (stereo unspecified)	-	-	-	-	-	-
